Common to all, as to format: functional, organism-based
Assay [1] deals with Escherichia coli. The experiment in a line: Antibacterial activity against Escherichia coli K12 assessed as bacterial growth inhibition at 32 ug/ml measured after 16 hrs by broth microdilution method. Particulars: K-12. In short, it runs like this: (§1)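 Broth microdilution in Mueller Hinton broth, triplicate. Direct colony suspension at 1.5 x 10^8 CFU/mL diluted to ~10^5 CFU/mL. Serial dilutions made from DMSO stocks at 1 mg/mL; vancomycin positive control, blank medium negative control. Incubated 16 h at optimum temperature. MIC is the lowest concentration without visible growth at 600 nm; mean of triplicate determinations.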
(In general: In broth dilution the organism is exposed to a series of concentrations in liquid medium.)

A further assay relates to Acinetobacter baumannii. Nature of the assay: Antibacterial activity against Acinetobacter baumannii ATCC 19606 assessed as bacterial growth inhibition at 32 ug/ml measured after 16 hrs by broth microdilution method. Particulars: ATCC 19606 = CIP 70.34 = JCM 6841.
For assay [2], the system named is Escherichia coli. The experiment in a line: Antibacterial activity against Escherichia coli ATCC 25922 assessed as bacterial growth inhibition at 32 ug/ml measured after 16 hrs by broth microdilution method.
The test system of a further assay is Pseudomonas aeruginosa. Nature of the assay: Antibacterial activity against Pseudomonas aeruginosa ATCC 27853 assessed as bacterial growth inhibition at 32 ug/ml measured after 16 hrs by broth microdilution method.
The subject of a further assay is Chlamydia trachomatis. Nature of the assay: Anti-chlamydial activity against Chlamydia trachomatis Serovar LGV-L2 infected in Hep2 cells assessed as inhibition of chlamydial inclusion at 50 ug/ml treated at 8 hrs post infection and measured at 24 hrs post-infection by immunofluorescence assay. The method, boiled down: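 HEp-2 cells infected with C. trachomatis serovar L2. Compounds at 50 μg/mL added 8 hpi; inclusion number and size assessed by immunofluorescence at 24 hpi against untreated cells. Cell morphology and viability checked by phase-contrast microscopy.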

The subject of the next assay is Candida albicans. The experiment in a line: Antifungal activity against Candida albicans ATCC 90028 assessed as fungal growth inhibition at 32 ug/ml measured after 16 hrs by broth microdilution method.
For another assay, the system named is Klebsiella pneumoniae. The experiment in a line: Antibacterial activity against Klebsiella pneumoniae ATCC 700603 assessed as bacterial growth inhibition at 32 ug/ml measured after 16 hrs by broth microdilution method.
Assay [3] has as its system Staphylococcus aureus. The experiment in a line: Antibacterial activity against Staphylococcus aureus JE2 assessed as bacterial growth inhibition at 32 ug/ml measured after 16 hrs by broth microdilution method. In short, it runs like this: as §1
A further assay has as its system Cryptococcus neoformans. Nature of the assay: Antifungal activity against Cryptococcus neoformans var. grubii H99 ATCC […] as fungal growth inhibition at 32 ug/ml measured after 16 hrs by broth microdilution method. Particulars: var. grubii H99 ATCC 208821.
Assay [4] relates to Staphylococcus aureus. The experiment in a line: Antibacterial activity against methicillin-resistant Staphylococcus aureus ATCC 43300 assessed as bacterial growth inhibition at 32 ug/ml measured after 16 hrs by broth microdilution method.

Each structure is given as a SMILES string. The source made the active and inactive calls. No cut-off for these calls is given here.

As to `CC(C)(C(=O)NCCSc1ccccc1Cl)S(=O)(=O)c1ccc(C(F)(F)F)cc1`, the inhibition result in the assay with Escherichia coli [1], in the assay with Acinetobacter baumannii, in the assay with Escherichia coli [2], with Pseudomonas aeruginosa, in the assay with Candida albicans and with Klebsiella pneumoniae was “inactive” each time. The inhibition entry with Staphylococcus aureus [3], in the assay with Cryptococcus neoformans and in the assay with Staphylococcus aureus [4] was “inactive” throughout. The inhibition entry in the assay on Chlamydia trachomatis was “Active”.
Regarding `CC(C)(C(=O)NCCOc1ccc(Cl)cc1)S(=O)(=O)c1ccc(C(F)(F)F)cc1`, the inhibition entry in the assay with Escherichia coli [1], with Acinetobacter baumannii, with Escherichia coli [2], in the assay with Pseudomonas aeruginosa, with Chlamydia trachomatis and with Candida albicans was “inactive” throughout. The inhibition result with Klebsiella pneumoniae, in the assay on Staphylococcus aureus [3], with Cryptococcus neoformans and with Staphylococcus aureus [4] was “inactive” throughout.
With `Cc1ccc(C)c(N2CCN(C(=O)C(C)S(=O)(=O)c3ccc(C(F)(F)F)cn3)CC2)c1` (configuration not stated), the inhibition result in the assay on Escherichia coli [1], in the assay with Acinetobacter baumannii, with Escherichia coli [2], in the assay with Pseudomonas aeruginosa, in the assay on Chlamydia trachomatis and in the assay on Candida albicans was “inactive” throughout. In addition, the inhibition entry in the assay with Klebsiella pneumoniae, in the assay on Staphylococcus aureus [3], in the assay on Cryptococcus neoformans and with Staphylococcus aureus [4] was “inactive” in each case.
For the molecule `Cc1ccccc1N1CCN(C(=O)C(C)S(=O)(=O)c2ccc(C(F)(F)F)cn2)CC1` (configuration not stated), the inhibition entry with Escherichia coli [1], in the assay with Acinetobacter baumannii, in the assay on Escherichia coli [2], in the assay with Pseudomonas aeruginosa, in the assay on Chlamydia trachomatis and with Candida albicans was “inactive” throughout. Further, the inhibition entry in the assay with Klebsiella pneumoniae, with Staphylococcus aureus [3], with Cryptococcus neoformans and in the assay with Staphylococcus aureus [4] was “inactive” throughout.
On to `CC(C)(C(=O)NCCOc1ccccc1)S(=O)(=O)c1ccccc1`, for which, in the assay with Chlamydia trachomatis, the inhibition entry is “inactive”.
With `CC(C)(C(=O)N1CCN(Cc2ccc(F)cc2)CC1)S(=O)(=O)c1ccc(C(F)(F)F)cn1`, the inhibition result in the assay on Escherichia coli [1], in the assay on Acinetobacter baumannii, in the assay on Escherichia coli [2], in the assay with Pseudomonas aeruginosa, in the assay on Chlamydia trachomatis and in the assay with Candida albicans was “inactive” throughout. In addition, the inhibition result with Klebsiella pneumoniae, with Staphylococcus aureus [3], in the assay with Cryptococcus neoformans and with Staphylococcus aureus [4] was “inactive” each time.
`CC(C(=O)NCCCc1ccccc1)S(=O)(=O)c1ccc(C(F)(F)F)cn1` (configuration not stated): the inhibition entry in the assay on Escherichia coli [1], in the assay with Acinetobacter baumannii, in the assay on Escherichia coli [2], with Pseudomonas aeruginosa, with Chlamydia trachomatis and with Candida albicans was “inactive” in each case. Besides, the inhibition result in the assay with Klebsiella pneumoniae, with Staphylococcus aureus [3], in the assay with Cryptococcus neoformans and with Staphylococcus aureus [4] was “inactive” each time.
With `CC(C)(C(=O)NCCSc1ccccc1)S(=O)(=O)c1ccc(C(F)(F)F)cn1`, the inhibition result with Chlamydia trachomatis was “inactive”.
Take `Cc1ccc(C)c(N2CCN(C(=O)C(C)(C)S(=O)(=O)c3ccc(C(F)(F)F)cn3)CC2)c1`: the inhibition entry in the assay on Escherichia coli [1], with Acinetobacter baumannii, with Escherichia coli [2], with Pseudomonas aeruginosa, in the assay with Candida albicans and with Klebsiella pneumoniae was “inactive” each time. Besides, the inhibition result with Staphylococcus aureus [3], in the assay on Cryptococcus neoformans and in the assay on Staphylococcus aureus [4] was “inactive” each time. Further, the inhibition entry with Chlamydia trachomatis is “Active”.
Consider `CC(C(=O)N1CCN(c2ccc(Cl)c(Cl)c2)CC1)S(=O)(=O)c1ccc(C(F)(F)F)cn1` (configuration not stated), for which the inhibition result in the assay with Escherichia coli [1], in the assay with Acinetobacter baumannii, in the assay on Escherichia coli [2], in the assay with Pseudomonas aeruginosa, with Chlamydia trachomatis and in the assay on Candida albicans was “inactive” each time. Besides, the inhibition entry in the assay with Klebsiella pneumoniae, with Staphylococcus aureus [3], in the assay on Cryptococcus neoformans and in the assay with Staphylococcus aureus [4] was “inactive” in each case.
For the molecule `CC(C)(C(=O)NCCOc1ccc(Cl)cc1)S(=O)(=O)c1ccccc1`, the inhibition result in the assay on Escherichia coli [1], in the assay with Acinetobacter baumannii, in the assay on Escherichia coli [2], in the assay with Pseudomonas aeruginosa, with Chlamydia trachomatis and in the assay on Candida albicans was “inactive” throughout. For the same molecule, the inhibition entry in the assay with Klebsiella pneumoniae, with Staphylococcus aureus [3], with Cryptococcus neoformans and with Staphylococcus aureus [4] was “inactive” each time.
Take `CC(C)(C(=O)N1CCN(c2ccccn2)CC1)S(=O)(=O)c1ccc(C(F)(F)F)cn1`: the inhibition result in the assay with Escherichia coli [1], in the assay on Acinetobacter baumannii, in the assay on Escherichia coli [2], with Pseudomonas aeruginosa, in the assay with Chlamydia trachomatis and in the assay with Candida albicans was “inactive” in each case. For the same molecule, the inhibition entry in the assay with Klebsiella pneumoniae, with Staphylococcus aureus [3], with Cryptococcus neoformans and with Staphylococcus aureus [4] was “inactive” throughout.
For `CC(C)(C(=O)NCCCc1ccccc1)S(=O)(=O)c1ccc(Cl)cn1`, the inhibition entry with Chlamydia trachomatis was “Active”.
`CC(C)(C(=O)NCCSc1ccc(Cl)cc1)S(=O)(=O)c1ccc(C(F)(F)F)cc1`: the inhibition entry in the assay on Escherichia coli [1], in the assay on Acinetobacter baumannii, in the assay on Escherichia coli [2], in the assay with Pseudomonas aeruginosa, in the assay on Candida albicans and in the assay on Klebsiella pneumoniae was “inactive” in each case. Besides, the inhibition result with Staphylococcus aureus [3], in the assay on Cryptococcus neoformans and with Staphylococcus aureus [4] was “inactive” throughout. Besides, in the assay on Chlamydia trachomatis, the inhibition result is “Active”.
For `NCCCc1ccccc1`, the inhibition entry in the assay on Escherichia coli [1], in the assay on Acinetobacter baumannii, with Escherichia coli [2], in the assay on Pseudomonas aeruginosa, in the assay with Candida albicans and in the assay on Klebsiella pneumoniae was “inactive” in each case. Further, the inhibition entry in the assay on Staphylococcus aureus [3], in the assay with Cryptococcus neoformans and in the assay with Staphylococcus aureus [4] was “inactive” throughout.

The values are drawn from ChEMBL document CHEMBL4342502, “Synthesis and Antichlamydial Activity of Molecules Based on Dysregulators of Cylindrical Proteases” (J Med Chem, 2020).
